The values that follow come from PubChem BioAssay.

A short description of experiment [1]: OD615 S. cerevisiae growth inhibition, permissive medium, pilot counter-assay, permissive growth control for S. cerevisiae lifespan shortening project (AID 705). To be noted: OD615, 24 h, at 10 µM, stronger effect = higher value. In a few lines:
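System – S. cerevisiae with engineered DeaD lifespan system · Buffer or medium – SC raffinose/galactose permissive medium · Schedule – cells pre-grown 4 h, then 24 h compound exposure, 30 °C humidified · Technique – culture turbidity as optical density at 615 nm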

Experiment [2] can be described thus: Restrictive medium S. cerevisiae growth inhibition, OD615, pilot screen of yeast lifespan reduction project, restrictive growth control (AID 706;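 active means growth inhibition above a set limit, 3 SD over mean compound inhibition, in both replicates, cut at about 43% in these data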;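 further: modified DeaD lifespan yeast strain shifted to restrictive glucose medium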). Conditions: OD615, 48 h, at 10 µM, stronger effect = higher value. In a few lines: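 Material: engineered S. cerevisiae DeaD strain / Medium: glucose-based CSMM-D restrictive medium / Compound: single dose of 10 µM compound final, 0.25% DMSO / Timing: 4 h pre-incubation, 48 h exposure at 30 °C / Technique: OD615 absorbance reading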

The nature of experiment [3]: viability gain of MRP-1-high H69AR cells under doxorubicin, pilot screen, MRP-1 activator project, CellTiter-Glo, duplicate (AID 807;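 active means viability increase at or above a cutoff of the median across tested compounds plus 3 SD, cut at about 8.5% in these data, passing the limit was not always enough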;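 further: compound pretreatment 18-22 h then 72 h combined with doxorubicin; 0% = doxorubicin alone and 100% = vehicle without doxorubicin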). Conditions: H69AR viability with doxorubicin, CellTiter-Glo luminescence; at 10 µM; stronger effect = higher value. (In general: ATP-based viability assays read luminescence as a measure of living cells.)
Experiment [4] is described as follows: growth suppression of PTEN-deleted HCT116, pilot screen, cell-based, HCT116 clonal line, CellTiter-Glo (AID 824;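 active means viability at or below 27.92% in each of two runs, the all-compound median minus 4 SD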;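 further: 0% = 20 µM Hyamine control and 100% = vehicle cell control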). To be noted: 60 h, at 10 µM, stronger effect = lower value.
Experiment [5] is described as follows: inhibitors of the yeast RAM network, pilot screen, dse1pr::URA3 reporter, 5-FOA selection (AID 869;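 active means inhibition over a set limit, the all-compound mean plus 3 SD, in both replicate runs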;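 further: 0% = DMSO wells with no growth and 100% = 10 µM 1-NA-PP1 with full growth; RAM network block rescues cells from 5-FOA so hits raise OD615 growth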). Conditions: S. cerevisiae dse1pr::URA3 5-FOA growth, OD615, 2 d, at 10 µM, stronger effect = higher value.
Experiment [6] is described as follows: RAM signaling pathway blockade in yeast – S. cerevisiae, Pdr1DBD-CYC8 efflux-inhibited sensitized strain, primary screen (AID 1298;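 active means RAM network inhibition above 8.4% in each of two replicates, 3 SD over the compound average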;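 further: 0% = DMSO untreated cells without growth and 100% = 10 µM 1-NA-PP1 full growth; higher means more yeast growth rescued from 5-FOA killing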). To be noted: S. cerevisiae cbk1-as DSE1-URA3 strain, 5-FOA growth OD615, 2 d; at 50 µM; stronger effect = higher value.
Experiment [7] in a line: growth suppression of beta-catenin knockout HCT116, pilot screen, human colon tumor cells (AID 823;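 active means cell viability at or below a set limit in both duplicate runs, the limit being the all-compound median minus 4 SD, cut at about 23% in these data, passing the limit was not always enough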;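 further: 0% = wells killed by 20 µM Hyamine and 100% = untreated DMSO cell wells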). Conditions: CellTiter-Glo, 60 h, at 10 µM, stronger effect = lower value.
Experiment [8] in a line: Recombinant Mtb pantothenate synthetase (PanC) inhibitors, coupled enzyme, confirmatory (AID 375; call rule not given here). Conditions: coupled enzyme assay; measured here: coupling enzymes IC50 repeat trials unless noted.
The target in experiment [9] is Pantothenate synthetase (Mycobacterium tuberculosis (strain ATCC 25618 / H37Rv)) (UniProt P9WIL5). The experiment is described as above. Conditions: coupled enzyme assay; at 10 µM, stronger effect = higher value.
Sequence of Pantothenate synthetase (Mycobacterium tuberculosis (strain ATCC 25618 / H37Rv)) (P9WIL5 whole entry, looked up): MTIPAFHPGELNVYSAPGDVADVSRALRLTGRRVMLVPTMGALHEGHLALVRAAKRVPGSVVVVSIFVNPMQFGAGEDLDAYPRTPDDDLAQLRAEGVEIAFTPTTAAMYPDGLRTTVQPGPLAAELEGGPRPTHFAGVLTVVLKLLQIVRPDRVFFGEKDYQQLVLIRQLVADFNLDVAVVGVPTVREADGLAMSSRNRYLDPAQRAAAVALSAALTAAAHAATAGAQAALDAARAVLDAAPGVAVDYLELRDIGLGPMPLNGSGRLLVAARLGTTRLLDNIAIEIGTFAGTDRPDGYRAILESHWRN

Molecules are shown by their SMILES. pIC50: −log10 of the molar value. Records with an inconclusive call do not appear. Activity calls are given as the source filed them.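 How the source made its calls, unless noted: active means growth inhibition above 25% in both replicates, a cutoff set 3 SD above the mean; inconclusive means above 25% in only one replicate; inactive means the rest.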

In general, viability refers to a read-out of living cells in per cent, often relative to untreated cells. The term inhibition denotes the change of the read-out against control, counted positive when it falls. As to `Cc1c(C(=O)N2CCC3(CC2)OCCO3)oc2ccc(S(=O)(=O)N3CCOCC3)cc12`, the growth inhibition in experiment [1] was -9.41% (inactive); in [2], -18.4% (inactive). Also, the viability increase in [3] is -1.67% (inactive). The viability in experiment [4] was 98.4% (inactive). The inhibition in experiment [5] was 1.09% (inactive). For the same compound, the RAM network inhibition in [6] was 1.19% (inactive).
On to `CC1=CC(=C2C(=O)NC(=O)NC2=O)C=C(C(F)(F)F)N1C(C)C`, for which the growth inhibition was -13.5% (inactive) in [1] and -9.69% (inactive) in [2]. The viability increase in experiment [3] is -1.79% (inactive). Moreover, the figures for the viability in experiment [7] and in experiment [4] were 92.5% (inactive) and 91.3% (inactive), respectively. The inhibition in experiment [5] was 2.69% (inactive). Besides, in experiment [6], the RAM network inhibition is 0.05% (inactive).
On to `CC1(C)CC(n2[nH]c(=O)c3c2NC(=O)CSC3c2ccc(F)cc2)CCO1` (stereo not drawn), for which the growth inhibition in experiment [1] is -12.3% (inactive); in [2], -25.8% (inactive). Moreover, the viability increase in experiment [3] was -2.67% (inactive). Besides, the viability in experiment [7] was 95.8% (inactive). For the same compound, in experiment [5], the inhibition is -0.28% (inactive). In addition, the RAM network inhibition in experiment [6] was 4.89% (inactive).
With `CCCCCn1c(=O)c(C(=O)Nc2ccncc2)c(O)c2ccccc21`, the growth inhibition was 92.1% (active) in experiment [1] and 100% (active) in experiment [2]. Moreover, in experiment [3], the viability increase is -8.28% (inactive). Besides, the viability is 13.2% (active) in experiment [7] and 9.96% (active) in experiment [4]. In addition, in [5], the inhibition was -0.43% [strain carries analog-sensitive mutant Cbk1 kinase] (inactive). The RAM network inhibition in experiment [6] was -1.36% (inactive).
For `CCCOc1ccccc1C1SCC(=O)Nc2c1c(=O)[nH]n2C(C)CCC` (stereo not drawn), the growth inhibition in [1] is -9.65% (inactive); in [2], -5.25% (inactive). For the same compound, the viability increase in experiment [3] was 1.02% (inactive). Also, the viability in experiment [7] was 94% (inactive). The inhibition in [5] is 1.6% (inactive). Also, in experiment [6], the RAM network inhibition was 1.25% (inactive).
`O=C(Nc1ccccc1OC(=O)N1CCCCC1)N1CCCCC1`: the growth inhibition in experiment [1] is -8.28% (inactive); in [2], -4.06% (inactive). Moreover, the viability increase in experiment [3] is -2.07% (inactive). The viability is 97.4% (inactive) in experiment [7] and 100% (inactive) in experiment [4]. Moreover, in experiment [5], the inhibition was 0.8% (inactive). Moreover, in [6], the RAM network inhibition was 3.27% (inactive).
Regarding `CN(C)c1ccc(CN2CC=C(c3ccc(F)cc3)CC2)cc1`, the growth inhibition in experiment [1] is -15.2% (inactive); in [2] it was -10.7% (inactive). In experiment [3], the viability increase is -2.99% (inactive). The viability in [7] is 86.6% (inactive); in [4] it was 96.5% (inactive). For the same compound, the inhibition in [5] was 1.31% (inactive). In addition, in experiment [6], the RAM network inhibition was 1.92% (inactive).
Regarding `COc1ccc(C2C(C(=O)N3CCC4(CC3)OCCO4)c3cc(OC)c(OC)cc3C(=O)N2C)cc1` (stereo not drawn), the growth inhibition in experiment [1] is -15.2% (inactive); in [2] it was -29% (inactive). Besides, the viability increase in [3] was -2.58% (inactive). Moreover, the viability in [7] is 98% (inactive); in experiment [4] it was 99.4% (inactive). In addition, the inhibition in experiment [5] was 1.61% (inactive). Moreover, the RAM network inhibition in [6] was 0.93% (inactive).
`O=C1CC(N2CC=C(c3ccccc3)CC2)C(=O)N1c1ccc(F)cc1` (stereo not drawn): the growth inhibition in experiment [1] was -7.4% (inactive); in [2] it was -4.17% (inactive). Also, in [3], the viability increase is 3.41% (inactive). In addition, the viability is 98.8% (inactive) in experiment [7] and 97.3% (inactive) in experiment [4]. For the same compound, the inhibition in experiment [5] is 0.99% (inactive). Also, in experiment [6], the RAM network inhibition was 5.39% (inactive).
Regarding `C=C(C)c1cccc(C(C)(C)NC(=O)NC2CN3CCC2CC3)c1` (stereo not drawn), the growth inhibition in [1] was -5.2% (inactive); in experiment [2], 2.09% (inactive). In addition, the viability increase in experiment [3] is -1.24% (inactive). Besides, the viability in experiment [7] was 94.4% (inactive); in experiment [4], 93.9% (inactive). The inhibition in experiment [5] is -0.575% (inactive). Moreover, the RAM network inhibition in [6] is 0.82% (inactive).
Regarding `COc1cc2c(cc1OC)C(C(=O)N1CCC3(CC1)OCCO3)C(c1ccccc1F)N(C)C2=O` (stereo not drawn), the growth inhibition in [1] was -3.76% (inactive); in [2] it was 12% (inactive). Further, in experiment [3], the viability increase is -3.17% (inactive). The viability in experiment [4] is 84.3% (inactive). The inhibition in [5] was 1.23% (inactive). Further, the RAM network inhibition in [6] is 0.57% (inactive).
As to `CCc1sc(C(=O)N2CCC3(CC2)OCCO3)cc1Br`, the growth inhibition in experiment [1] was -7.48% (inactive); in experiment [2] it was -12.2% (inactive). Moreover, in experiment [3], the viability increase is -2% (inactive). The viability in [4] was 100% (inactive). Also, the inhibition in experiment [5] was 0.935% (inactive). For the same compound, the RAM network inhibition in experiment [6] is 1.59% (inactive).
Regarding `O=C(Cc1ccc(Br)cc1)N1CCN(Cc2ccccc2)CC1`, the figures for the growth inhibition in [1] and in experiment [2] were -2.42% (inactive) and -2.88% (inactive), respectively. Further, the viability increase in experiment [3] was -1.69% (inactive). Moreover, the viability in experiment [4] is 72.7% (inactive). In addition, the inhibition in experiment [5] is 1.23% (inactive). In experiment [6], the RAM network inhibition is 5.41% (inactive).
Consider `CCOC(=O)c1cncn1C(C)c1ccccc1` (stereo not drawn), for which the growth inhibition in [1] was -15.6% (inactive); in experiment [2] it was 1.2% (inactive). In addition, the viability increase in experiment [3] was -2.02% (inactive). For the same compound, the viability in experiment [7] was 102% (inactive). In addition, the inhibition in experiment [5] was 0.145% (inactive). Further, the RAM network inhibition in experiment [6] is 3.01% (inactive).
One may read the pIC50 as −log10 of the IC50, conventionally taken in molar units. For `Cc1ccccc1Cn1cc(NC(=O)c2noc3c2CC(C(C)(C)C)CC3)cn1` (stereo not drawn), the pIC50 in experiment [8] was under 4.00. Also, the outcome in experiment [9] was active.
For the compound `COc1cc(C2SCC(=O)Nc3c2c(=O)[nH]n3C2CCCCCC2)cc(OC)c1OC` (stereo not drawn), the growth inhibition was -22.7% (inactive) in experiment [1] and -4.26% (inactive) in experiment [2]. Further, the viability increase in experiment [3] was -2.62% (inactive). The viability in experiment [7] was 92.6% (inactive). Besides, in experiment [5], the inhibition was 2.39% (inactive). Further, the RAM network inhibition in experiment [6] was 2.76% (inactive).
For the compound `COc1cccc(N2C(=O)CC(=O)NC2=O)c1`, the growth inhibition in experiment [1] was -5.82% (inactive); in experiment [2] it was -6.37% (inactive). Besides, in experiment [3], the viability increase is -0.55% (inactive). Also, the viability in [4] is 108% (inactive). In experiment [5], the inhibition was 1.5% (inactive). Further, the RAM network inhibition in [6] is 1.99% (inactive).
As to `FC(F)(F)/C(=N\P(=S)(N1CCOCC1)N1CCOCC1)N1CCOCC1`, the growth inhibition was 6.63% (inactive) in [1] and -10.3% (inactive) in experiment [2]. For the same compound, in experiment [3], the viability increase was -1.97% (inactive). For the same compound, the viability in experiment [7] was 94.9% (inactive). The inhibition in [5] is 1.79% (inactive). Moreover, the RAM network inhibition in experiment [6] was 5.4% (inactive).
With `Cc1ccc2c(c1)C1CN(C)CCC1N2C(=O)c1ccco1` (stereo not drawn), the growth inhibition is -2.01% (inactive) in experiment [1] and -12.5% (inactive) in experiment [2]. The viability increase in experiment [3] is -3.67% (inactive). Further, the values for the viability in experiment [7] and in experiment [4] were 85.4% (inactive) and 91.9% (inactive), respectively. In experiment [5], the inhibition is 1.32% (inactive). In experiment [6], the RAM network inhibition was 2.85% (inactive).
